Results: ChEMBL document CHEMBL5223165, “Discovery of Coumarin-Based MEK1/2 PROTAC Effective in Human Cancer Cells” (ACS Med Chem Lett, 2023)
Activity calls are given as the source filed them. The calls are words filed in the database; no cut-off is given here.

Legend:
[1] = target: T1, von Hippel-Lindau disease tumor suppressor/Dual specificity mitogen-activated protein kinase kinase 2/Dual specificity mitogen-activated protein kinase kinase 1 (Homo sapiens) (UniProt P36507+Q02750+P40337); assay: Protac activity at VHL/MEK1/2 in human A549 cells assessed as MEK1/2 degradation at 10 uM incubated for 24 hrs by Western blot analysis relative to control; assay type: cell-based
T1 sequence (P36507 whole entry, looked up): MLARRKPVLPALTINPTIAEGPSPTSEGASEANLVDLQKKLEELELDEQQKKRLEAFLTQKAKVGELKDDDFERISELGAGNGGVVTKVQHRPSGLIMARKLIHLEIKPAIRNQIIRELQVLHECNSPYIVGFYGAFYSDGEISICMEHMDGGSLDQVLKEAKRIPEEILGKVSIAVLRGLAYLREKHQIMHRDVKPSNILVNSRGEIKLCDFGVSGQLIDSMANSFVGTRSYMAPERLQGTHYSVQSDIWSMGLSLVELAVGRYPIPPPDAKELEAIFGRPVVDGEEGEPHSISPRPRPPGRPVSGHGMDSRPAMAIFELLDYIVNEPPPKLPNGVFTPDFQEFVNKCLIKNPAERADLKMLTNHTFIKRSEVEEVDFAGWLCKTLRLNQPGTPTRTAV
T1 sequence (P40337 whole entry, looked up): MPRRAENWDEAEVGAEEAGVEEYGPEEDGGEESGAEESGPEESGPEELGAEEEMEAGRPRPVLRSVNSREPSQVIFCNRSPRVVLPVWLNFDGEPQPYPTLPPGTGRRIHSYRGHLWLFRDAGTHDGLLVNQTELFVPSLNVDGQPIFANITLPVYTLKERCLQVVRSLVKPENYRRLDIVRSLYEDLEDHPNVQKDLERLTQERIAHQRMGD
T1 sequence (Q02750 whole entry, looked up): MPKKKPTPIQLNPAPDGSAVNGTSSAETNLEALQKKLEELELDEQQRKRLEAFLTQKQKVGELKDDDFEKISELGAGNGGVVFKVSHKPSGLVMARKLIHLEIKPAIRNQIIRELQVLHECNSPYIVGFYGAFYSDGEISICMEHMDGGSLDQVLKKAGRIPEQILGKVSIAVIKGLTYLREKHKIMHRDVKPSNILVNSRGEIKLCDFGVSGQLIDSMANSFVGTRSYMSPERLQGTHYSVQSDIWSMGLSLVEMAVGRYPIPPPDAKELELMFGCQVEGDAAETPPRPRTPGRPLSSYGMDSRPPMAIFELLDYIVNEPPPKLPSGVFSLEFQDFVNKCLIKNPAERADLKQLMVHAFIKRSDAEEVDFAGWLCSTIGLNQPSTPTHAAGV

[2] = target: T2, Protein cereblon/Dual specificity mitogen-activated protein kinase kinase 1/Dual specificity mitogen-activated protein kinase kinase 2 (Homo sapiens) (UniProt P36507+Q02750+Q96SW2); assay: Protac activity at CRBN/MEK1/2 in human A549 cells assessed as MEK1/2 degradation at 10 uM incubated for 24 hrs by Western blot analysis relative to control; assay type: cell-based
T2 sequence (P36507 whole entry, looked up): as the sequence (P36507 whole entry, looked up) above
T2 sequence (Q02750 whole entry, looked up): as the sequence (Q02750 whole entry, looked up) above
T2 sequence (Q96SW2 whole entry, looked up): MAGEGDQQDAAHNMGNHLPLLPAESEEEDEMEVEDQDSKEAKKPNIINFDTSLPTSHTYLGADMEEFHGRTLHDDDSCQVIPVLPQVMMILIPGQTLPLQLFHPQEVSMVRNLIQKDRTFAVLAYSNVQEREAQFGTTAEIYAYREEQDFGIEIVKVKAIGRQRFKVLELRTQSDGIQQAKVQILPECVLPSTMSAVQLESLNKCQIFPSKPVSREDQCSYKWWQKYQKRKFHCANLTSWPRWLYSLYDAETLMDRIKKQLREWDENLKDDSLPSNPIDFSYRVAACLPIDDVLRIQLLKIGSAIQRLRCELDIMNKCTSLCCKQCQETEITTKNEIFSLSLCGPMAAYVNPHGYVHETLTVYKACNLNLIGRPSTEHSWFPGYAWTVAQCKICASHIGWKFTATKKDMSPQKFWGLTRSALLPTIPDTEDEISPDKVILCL

[3] = target: T2, Protein cereblon/Dual specificity mitogen-activated protein kinase kinase 1/Dual specificity mitogen-activated protein kinase kinase 2 (Homo sapiens); assay: Protac activity at CRBN/MEK1/2 in human A549 cells assessed as MEK1/2 degradation at 1 uM incubated for 24 hrs by Western blot analysis relative to control; assay type: cell-based
[4] = target: T1, von Hippel-Lindau disease tumor suppressor/Dual specificity mitogen-activated protein kinase kinase 2/Dual specificity mitogen-activated protein kinase kinase 1 (Homo sapiens); assay: Protac activity at VHL/MEK1/2 in human A549 cells assessed as MEK1/2 degradation at 1 uM incubated for 24 hrs by Western blot analysis relative to control; assay type: cell-based
A-375 [5] = assay: Antiproliferative activity against human A-375 cells assessed as inhibition of cell growth at 10 uM incubated for 48 hrs by MTT assay; assay type: functional; design: scale not given: the % may be the effect or the level left
A-375 [6] = assay: Antiproliferative activity against human A-375 cells incubated for 4 days by MTT assay; assay type: functional, cell-based; conditions: A-375, 96 h
[7] = target: T3, Dual specificity mitogen-activated protein kinase kinase; MEK1/2 (Homo sapiens, UniProt P36507+Q02750); assay: Induction of MEK1/2 degradation in human A549 cells assessed as reduction in pERK1/2 levels at 1 to 30 uM incubated for 24 hrs by Western blot analysis; assay type: cell-based; conditions: dose 1-30 µM
T3 sequence (P36507 whole entry, looked up): as the sequence (P36507 whole entry, looked up) above
T3 sequence (Q02750 whole entry, looked up): as the sequence (Q02750 whole entry, looked up) above

[8] = target: T3, Dual specificity mitogen-activated protein kinase kinase; MEK1/2; assay: Induction of MEK1/2 degradation in human A-375 cells incubated for 24 hrs by Western blot analysis; assay type: cell-based
Outline: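 A375 cells were given a concentration series of degrader for 24 h. MEK1/2 protein was quantified by immunoblot, and the DC50 (half-maximal degradation concentration) was taken from the dose-response.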

[9] = target: Dual specificity mitogen-activated protein kinase kinase 2 (Homo sapiens, UniProt P36507); assay: Induction of MEK2 degradation in human A549 cells incubated for 24 hrs by Western blot analysis; assay type: cell-based
Sequence of Dual specificity mitogen-activated protein kinase kinase 2 (P36507 whole entry): as the sequence (P36507 whole entry, looked up) above
Outline: (§1)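 A549 cells exposed to a range of degrader concentrations for 24 h. MEK1 and MEK2 protein levels were read by Western blot, and a separate half-maximal degradation concentration (DC50) was derived for each.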

[10] = target: T3, Dual specificity mitogen-activated protein kinase kinase; MEK1/2; assay: Induction of MEK1/2 degradation in human A549 cells at 1 uM incubated for 24 hrs by Western blot analysis; assay type: cell-based
Outline: (§2)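 Time course in A549 cells at 1 μM degrader, sampled at several time points up to 24 h. MEK1/2 protein reduction was judged by Western blot at each time point.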

[11] = Selectivity ratio of IC50 for human A549 cells to IC50 for human A-375 cells; assay type: functional
[12] = target: Dual specificity mitogen-activated protein kinase kinase 1 (Homo sapiens, UniProt Q02750); assay: Induction of MEK1 degradation in human A549 cells incubated for 24 hrs by Western blot analysis; assay type: cell-based; outline: as §1
Sequence of Dual specificity mitogen-activated protein kinase kinase 1 (Q02750 whole entry): as the sequence (Q02750 whole entry, looked up) above

[13] = target: T3, Dual specificity mitogen-activated protein kinase kinase; MEK1/2; assay: Induction of MEK1/2 degradation in human A549 cells at 1 uM incubated for 4 hrs by Western blot analysis; assay type: cell-based; outline: as §2
[14] = target: T3, Dual specificity mitogen-activated protein kinase kinase; MEK1/2; assay: Induction of MEK1/2 degradation in human A549 cells at 1 uM incubated for 24 hrs in presence of 3-(3-amino-2-fluorobenzyl)-4-methyl-7-(pyrimidin-2-yloxy)-2H-chromen-2-one by Western blot analysis; assay type: cell-based
[15] = target: T3, Dual specificity mitogen-activated protein kinase kinase; MEK1/2; assay: Induction of MEK1/2 degradation in human A549 cells at 1 uM incubated for 24 hrs in presence of (2S,4R)-1-((S)-2-amino-3,3-dimethylbutanoyl)-4-hydroxy-N-((S)-1-(4-(4-methylthiazol-5-yl)phenyl)ethyl)pyrrolidine-2-carboxamide by Western blot analysis; assay type: cell-based
[16] = target: T3, Dual specificity mitogen-activated protein kinase kinase; MEK1/2; assay: Induction of MEK1/2 degradation in human A549 cells at 1 uM incubated for 24 hrs in presence of MLN4924 by Western blot analysis; assay type: cell-based
A549 = assay: Antiproliferative activity against human A549 cells incubated for 4 days by MTT assay; assay type: functional, cell-based; conditions: A549, 96 h
[17] = target: T3, Dual specificity mitogen-activated protein kinase kinase; MEK1/2; assay: Induction of MEK1/2 degradation in human A549 cells at 1 uM incubated for 24 hrs in presence of MG132 by Western blot analysis; assay type: cell-based

Cc1ncsc1-c1ccc([C@H](C)NC(=O)[C@@H]2C[C@@H](O)CN2C(=O)[C@@H](NCCOCCOCCOCCOCCOCCn2cc(CNc3cccc(Cc4c(C)c5ccc(Oc6ncccn6)cc5oc4=O)c3)nn2)C(C)(C)C)cc1
Activity [1]: inactive

Cc1c(Cc2cccc(NCc3cn(CCOCCOCCOCCOCCOCCNc4cccc5c4C(=O)N(C4CCC(=O)NC4=O)C5=O)nn3)c2F)c(=O)oc2cc(Oc3ncccn3)ccc12 (configuration not stated)
Activity [2]: inactive

Cc1c(Cc2cccc(NC(=O)CCCNC(=O)CCC(=O)Nc3cccc4c3C(=O)N(C3CCC(=O)NC3=O)C4=O)c2F)c(=O)oc2cc(Oc3ncccn3)ccc12 (configuration not stated)
Activity [3]: inactive

Cc1ncsc1-c1ccc([C@H](C)NC(=O)[C@@H]2C[C@@H](O)CN2C(=O)[C@@H](NC(=O)CCC(=O)NCCCCCC(=O)Nc2cccc(Cc3c(C)c4ccc(Oc5ncccn5)cc4oc3=O)c2F)C(C)(C)C)cc1
Activity [4]: 72%

Cc1ncsc1-c1ccc([C@H](C)NC(=O)[C@@H]2C[C@@H](O)CN2C(=O)[C@@H](NC(=O)CCC(=O)NCCCCCCC(=O)Nc2cccc(Cc3c(C)c4ccc(Oc5ncccn5)cc4oc3=O)c2F)C(C)(C)C)cc1
Activity [4]: 70%

Cc1ncsc1-c1ccc([C@H](C)NC(=O)[C@@H]2C[C@@H](O)CN2C(=O)[C@@H](NCCOCCOCCOCCn2cc(CNc3cccc(Cc4c(C)c5ccc(Oc6ncccn6)cc5oc4=O)c3)nn2)C(C)(C)C)cc1
Activity [1]: inactive

Cc1c(Cc2cccc(NCc3cn(CCOCCOCCOCCNc4cccc5c4C(=O)N(C4CCC(=O)NC4=O)C5=O)nn3)c2)c(=O)oc2cc(Oc3ncccn3)ccc12 (configuration not stated)
Activity [2]: inactive

Cc1ncsc1-c1ccc([C@H](C)NC(=O)[C@@H]2C[C@@H](O)CN2C(=O)[C@@H](NCCOCCOCCOCCn2cc(CNc3cccc(Cc4c(C)c5ccc(Oc6ncccn6)cc5oc4=O)c3F)nn2)C(C)(C)C)cc1
Activity [1]: inactive

Cc1c(Cc2cccc(NC(=O)CCCCCCNC(=O)CCC(=O)Nc3cccc4c3C(=O)N(C3CCC(=O)NC3=O)C4=O)c2F)c(=O)oc2cc(Oc3ncccn3)ccc12 (configuration not stated)
Activity [3]: 45%

Cc1c(Cc2cccc(NC(=O)CCCCNC(=O)CCC(=O)Nc3cccc4c3C(=O)N(C3CCC(=O)NC3=O)C4=O)c2F)c(=O)oc2cc(Oc3ncccn3)ccc12 (configuration not stated)
Activity [3]: < 5%

Cc1c(Cc2cccc(NCc3cn(CCOCCOCCOCCOCCNc4cccc5c4C(=O)N(C4CCC(=O)NC4=O)C5=O)nn3)c2)c(=O)oc2cc(Oc3ncccn3)ccc12 (configuration not stated)
Activity [2]: inactive

Cc1ncsc1-c1ccc([C@H](C)NC(=O)[C@@H]2C[C@@H](O)CN2C(=O)[C@@H](NCCOCCOCCOCCOCCn2cc(CNc3cccc(Cc4c(C)c5ccc(Oc6ncccn6)cc5oc4=O)c3)nn2)C(C)(C)C)cc1
Activity [1]: inactive

Cc1c(Cc2cccc(NCc3cn(CCOCCOCCOCCOCCOCCNc4cccc5c4C(=O)N(C4CCC(=O)NC4=O)C5=O)nn3)c2)c(=O)oc2cc(Oc3ncccn3)ccc12 (configuration not stated)
Activity [2]: inactive

Cc1ncsc1-c1ccc([C@H](C)NC(=O)[C@@H]2C[C@@H](O)CN2C(=O)[C@@H](NC(=O)CCC(=O)NCCCC(=O)Nc2cccc(Cc3c(C)c4ccc(Oc5ncccn5)cc4oc3=O)c2)C(C)(C)C)cc1
Activity [4]: < 5%
Activity (A-375 [5]): 21%

Cc1ncsc1-c1ccc([C@H](C)NC(=O)[C@@H]2C[C@@H](O)CN2C(=O)[C@@H](NC(=O)CCC(=O)NCCCCCCC(=O)Nc2cccc(Cc3c(C)c4ccc(Oc5ncccn5)cc4oc3=O)c2)C(C)(C)C)cc1
Activity [4]: < 5%

Cc1c(Cc2cccc(NCc3cn(CCOCCOCCNc4cccc5c4C(=O)N(C4CCC(=O)NC4=O)C5=O)nn3)c2F)c(=O)oc2cc(Oc3ncccn3)ccc12 (configuration not stated)
Activity [2]: inactive

CNS(=O)(=O)Nc1cccc(Cc2c(C)c3ccc(Oc4ncccn4)cc3oc2=O)c1F
IC50 (A-375 [6]): 1900 nM

Cc1c(Cc2cccc(NCc3cn(CCOCCOCCNc4cccc5c4C(=O)N(C4CCC(=O)NC4=O)C5=O)nn3)c2)c(=O)oc2cc(Oc3ncccn3)ccc12 (configuration not stated)
Activity [2]: inactive

Cc1c(Cc2cccc(NC(=O)CCCCCNC(=O)CCC(=O)Nc3cccc4c3C(=O)N(C3CCC(=O)NC3=O)C4=O)c2F)c(=O)oc2cc(Oc3ncccn3)ccc12 (configuration not stated)
Activity [3]: inactive

Cc1ncsc1-c1ccc([C@H](C)NC(=O)[C@@H]2C[C@@H](O)CN2C(=O)[C@@H](NCCOCCOCCOCCOCCn2cc(CNc3cccc(Cc4c(C)c5ccc(Oc6ncccn6)cc5oc4=O)c3F)nn2)C(C)(C)C)cc1
Activity [1]: inactive

Cc1ncsc1-c1ccc([C@H](C)NC(=O)[C@@H]2C[C@@H](O)CN2C(=O)[C@@H](NCCOCCOCCn2cc(CNc3cccc(Cc4c(C)c5ccc(Oc6ncccn6)cc5oc4=O)c3F)nn2)C(C)(C)C)cc1
Activity [1]: 20%

Cc1c(Cc2cccc(NC(=O)CCCCCCCNC(=O)CCC(=O)Nc3cccc4c3C(=O)N(C3CCC(=O)NC3=O)C4=O)c2F)c(=O)oc2cc(Oc3ncccn3)ccc12 (configuration not stated)
Activity [3]: 30%

Cc1ncsc1-c1ccc([C@H](C)NC(=O)[C@@H]2C[C@@H](O)CN2C(=O)[C@@H](NC(=O)CCC(=O)NCCCCC(=O)Nc2cccc(Cc3c(C)c4ccc(Oc5ncccn5)cc4oc3=O)c2F)C(C)(C)C)cc1
Activity [7]: Active
DC50 [8]: 2.8 µM
DC50 [9]: 200 nM
IC50 (A-375 [6]): 2800 nM
Activity [10]: > 70%
Ratio IC50 [11]: 10
DC50 [12]: 300 nM
Activity [4]: 85%
Activity [13]: Active
Activity [14]: inactive
Activity [15]: inactive
Activity [16]: inactive
IC50 (A549): 27.3 µM
Activity [17]: inactive
Activity (A-375 [5]): 60%

Cc1ncsc1-c1ccc([C@H](C)NC(=O)[C@@H]2C[C@@H](O)CN2C(=O)[C@@H](NCCOCCOCCOCCOCCOCCn2cc(CNc3cccc(Cc4c(C)c5ccc(Oc6ncccn6)cc5oc4=O)c3F)nn2)C(C)(C)C)cc1
Activity [1]: inactive

Cc1c(Cc2cccc(NCc3cn(CCOCCOCCOCCNc4cccc5c4C(=O)N(C4CCC(=O)NC4=O)C5=O)nn3)c2F)c(=O)oc2cc(Oc3ncccn3)ccc12 (configuration not stated)
Activity [2]: inactive

Cc1c(Cc2cccc(NCc3cn(CCOCCOCCOCCOCCNc4cccc5c4C(=O)N(C4CCC(=O)NC4=O)C5=O)nn3)c2F)c(=O)oc2cc(Oc3ncccn3)ccc12 (configuration not stated)
Activity [2]: inactive

Cc1ncsc1-c1ccc([C@H](C)NC(=O)[C@@H]2C[C@@H](O)CN2C(=O)[C@@H](NC(=O)CCC(=O)NCCCCCCCCCCC(=O)Nc2cccc(Cc3c(C)c4ccc(Oc5ncccn5)cc4oc3=O)c2)C(C)(C)C)cc1
Activity [4]: < 5%

Cc1ncsc1-c1ccc([C@H](C)NC(=O)[C@@H]2C[C@@H](O)CN2C(=O)[C@@H](NCCOCCOCCn2cc(CNc3cccc(Cc4c(C)c5ccc(Oc6ncccn6)cc5oc4=O)c3)nn2)C(C)(C)C)cc1
Activity [1]: inactive

Cc1ncsc1-c1ccc([C@H](C)NC(=O)[C@@H]2C[C@@H](O)CN2C(=O)[C@@H](NC(=O)CCC(=O)NCCCCCCCC(=O)Nc2cccc(Cc3c(C)c4ccc(Oc5ncccn5)cc4oc3=O)c2F)C(C)(C)C)cc1
Activity [4]: 78%

Cc1ncsc1-c1ccc([C@H](C)NC(=O)[C@@H]2C[C@@H](O)CN2C(=O)[C@@H](NC(=O)CCC(=O)NCCCCCCCCCCCC(=O)Nc2cccc(Cc3c(C)c4ccc(Oc5ncccn5)cc4oc3=O)c2)C(C)(C)C)cc1
Activity [4]: < 5%

Cc1ncsc1-c1ccc([C@H](C)NC(=O)[C@@H]2C[C@@H](O)CN2C(=O)[C@@H](NC(=O)CCC(=O)NCCCC(=O)Nc2cccc(Cc3c(C)c4ccc(Oc5ncccn5)cc4oc3=O)c2F)C(C)(C)C)cc1
Activity [4]: 20%
Activity (A-375 [5]): 13%
